The source made the active and inactive calls. The calls are words filed in the database; no cut-off is given here.

The values that follow come from ChEMBL document CHEMBL3272224, “Synthesis and hypotensive activity of N-alkyl-N"-cyano-N'-pyridylguanidines” (J Med Chem, 1978).

System in one data set: not listed separately
Nature of the data set: Toxicity in po dosed mouse assessed as mortality after 7 days. To be noted: in vivo.
Turning to `CC(C)(C)N/C(=N\C#N)Nc1cnc2ccccc2c1`, the LD50 – broadly, the dose at which mortality reaches 50% – at 168 h is > 1000 mg/kg.
On the same count and under the same terms, with `COc1ccc(/N=C(\NC#N)NC(C)(C)C)c(OC)n1` the figure was > 1000 mg/kg; with `CC(C)(C)N/C(=N\O)Nc1cccnc1`, 1000 mg/kg; with `CC(C)C(/N=C(\NC#N)Nc1cccnc1)C(C)C`, > 1000 mg/kg.
As for `C=C(C)C/N=C(\NC#N)Nc1cccnc1`, the LD50 at 168 h came out at 1000 mg/kg.
On the same count and under the same terms, with `N#C/N=C(/Nc1cccnc1)NC12CC3CC(CC(C3)C1)C2` the figure was > 1000 mg/kg; with `C/N=C(\NC#N)Nc1cccnc1`, > 1000 mg/kg.
Still for that read-out and setting: with `CC(=O)Nc1ccc(N/C(=N/C#N)NC(C)(C)C)cc1` the figure was > 1000 mg/kg; with `CC(C)C(C)(C)/N=C(\NC#N)Nc1cccnc1`, > 1000 mg/kg.
Same read-out and setting: with `CC(C)(C)/N=C(\NC#N)Nc1ccncc1` the figure was > 1000 mg/kg.
With `CCC/N=C(\NC#N)Nc1cccnc1`, the LD50 at 168 h is > 1000 mg/kg.
On to `CC(C)C(/N=C(\NC#N)Nc1ccncc1)C(C)C`, for which the median lethal dose (LD50) at 168 h turned out to be 250 mg/kg.
Still for that read-out and setting: with `Cc1cccc(C)c1/N=C(\NC#N)Nc1cccnc1` the figure was > 1000 mg/kg.
Same read-out and setting: with `CCCN(CCC)S(=O)(=O)/N=C(/Nc1cccnc1)NC(C)(C)CC` the figure was > 1000 mg/kg; with `CCC(CC)(CC)/N=C(\NC#N)Nc1cccnc1`, > 1000 mg/kg; with `CC(C)(N/C(=N\C#N)Nc1ccncc1)c1ccccc1`, > 1000 mg/kg.

The subject of another data set is Rattus norvegicus. The experiment in a line: Hypotensive activity in po dosed spontaneously hypertensive Wistar-Okamoto rat assessed as dose required to cause 30 mmHg fall of blood pressure administered for 5 days. Type of data set: functional. To be noted: 120 h, read-out: MED.
Regarding `CC(C)(C)N/C(=N\C#N)Nc1cnc2ccccc2c1`, the minimal effective dose turned out to be 20 mg/kg.
The same measure, in the same setting: with `COc1ccc(/N=C(\NC#N)NC(C)(C)C)c(OC)n1` the figure was > 50 mg/kg; with `CC(C)(C)N/C(=N\O)Nc1cccnc1`, > 35 mg/kg.
As for `CC(C)C(/N=C(\NC#N)Nc1cccnc1)C(C)C`, the minimal effective dose was 5 mg/kg.
Take `C=C(C)C/N=C(\NC#N)Nc1cccnc1`: the minimal effective dose came out at 20 mg/kg.
In the case of `N#C/N=C(/Nc1cccnc1)NC12CC3CC(CC(C3)C1)C2`, the minimal effective dose was determined as 50 mg/kg.
On the same count and under the same terms, with `C/N=C(\NC#N)Nc1cccnc1` the figure was > 50 mg/kg.
As to `CC(=O)Nc1ccc(N/C(=N/C#N)NC(C)(C)C)cc1`, the minimal effective dose is > 50 mg/kg.
As for `CC(C)C(C)(C)/N=C(\NC#N)Nc1cccnc1`, the minimal effective dose was determined as 1 mg/kg.
Still for that read-out and setting: with `CC(C)(C)/N=C(\NC#N)Nc1ccncc1` the figure was 2.5 mg/kg; with `CCC/N=C(\NC#N)Nc1cccnc1`, 20 mg/kg; with `CC(C)C(/N=C(\NC#N)Nc1ccncc1)C(C)C`, 8 mg/kg.
For the compound `Cc1cccc(C)c1/N=C(\NC#N)Nc1cccnc1`, the minimal effective dose is 50 mg/kg.
The same measure, in the same setting: with `CCC(C)(C)/N=C(\NC#N)Nc1cccnc1` the figure was 0.1 mg/kg.
`CCCN(CCC)S(=O)(=O)/N=C(/Nc1cccnc1)NC(C)(C)CC`: the minimal effective dose is > 50 mg/kg.
On the same count and under the same terms, with `CCC(CC)(CC)/N=C(\NC#N)Nc1cccnc1` the figure was 1 mg/kg.
On the same count and under the same terms, with `CC(C)(N/C(=N\C#N)Nc1ccncc1)c1ccccc1` the figure was > 50 mg/kg.

System in the next data set: not listed separately
The experiment in a line: Toxicity in po dosed Sprague-Dawley rat assessed as mortality after 7 days. To be noted: in vivo. It is filed as organism-based.
Regarding `NNc1nncc2ccccc12` [HYDRALAZINE], the median lethal dose (LD50) at 168 h was determined as 107 mg/kg.

A further data set relates to Rattus norvegicus. The experiment in a line: Hypotensive activity in spontaneously hypertensive Wistar-Okamoto rat assessed as maximum change in mean blood pressure at 2.5 mg/kg, po relative to control. It is filed as functional.
Settings: not given
A digest of the protocol:
(§1)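 Spontaneously hypertensive Wistar-Okamoto rats, five per dose, received compound orally, dissolved or suspended in 0.5% carboxymethylcellulose. Blood pressure was measured indirectly by tail cuff in restrained conscious rats before dosing and at 2, 4, 6, 8, 12 and 24 h. Maximum change was measured after a single administration and given as mean ± error.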
On to `NNc1nncc2ccccc12` [HYDRALAZINE], for which the Activity is -64 mmHg.

Another data set relates to Rattus norvegicus. The experiment in a line: Hypotensive activity in spontaneously hypertensive Wistar-Okamoto rat assessed as maximum change in mean blood pressure at 0.01 mg/kg, po relative to control. Type of data set: functional.
Settings: not given
A digest of the protocol: as §1
As to `CCC(C)(C)/N=C(\NC#N)Nc1cccnc1`, the Activity is on record as -27 mmHg.

The next data set has as its system Rattus norvegicus. The experiment in a line: Hypotensive activity in spontaneously hypertensive Wistar-Okamoto rat assessed as maximum change in mean blood pressure at 0.05 mg/kg, po relative to control.
Settings: not given
It is filed as functional. In a few lines:
as §1
For the compound `CCC(C)(C)/N=C(\NC#N)Nc1cccnc1`, the Activity is reported as -72 mmHg.

The next data set deals with Rattus norvegicus. The experiment in a line: Hypotensive activity in spontaneously hypertensive Wistar-Okamoto rat assessed as maximum change in mean blood pressure at 0.1 mg/kg, po relative to control. It is filed as functional.
Settings: not given
In a few lines:
as §1
As to `CCC(C)(C)/N=C(\NC#N)Nc1cccnc1`, the Activity is given as >-100 mmHg.

The subject of a further data set is Rattus norvegicus. The experiment in a line: Hypotensive activity in spontaneously hypertensive Wistar-Okamoto rat assessed as maximum change in mean blood pressure at 1 mg/kg, po relative to control. It is filed as functional.
Settings: not given
A digest of the protocol:
as §1
On to `NNc1nncc2ccccc12` [HYDRALAZINE], for which the Activity is recorded as -36 mmHg.

The next data set concerns Rattus norvegicus. The experiment in a line: Hypotensive activity in spontaneously hypertensive Wistar-Okamoto rat assessed as time required for persistence of hypotensive effect at 2.5 mg/kg, po. It is filed as functional.
Settings: not given
A digest of the protocol:
(§2)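 SHR (Wistar-Okamoto), five per dose, were given an oral dose in 0.5% carboxymethylcellulose. Indirect cuff pressure in restrained conscious rats was read before dosing and at 2, 4, 6, 8, 12 and 24 h. Duration (h) was scored while pressure remained 15 mmHg or more below the initial reading.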
With `NNc1nncc2ccccc12` [HYDRALAZINE], the Time was >8 h.

Another data set has as its system Rattus norvegicus. The experiment in a line: Hypotensive activity in spontaneously hypertensive Wistar-Okamoto rat assessed as time required for persistence of hypotensive effect at 0.01 mg/kg, po. Type of data set: functional.
Settings: not given
A digest of the protocol:
as §2
For `CCC(C)(C)/N=C(\NC#N)Nc1cccnc1`, the Time stood at 2 h.

For the next data set, the system named is Rattus norvegicus. The experiment in a line: Hypotensive activity in spontaneously hypertensive Wistar-Okamoto rat assessed as time required for persistence of hypotensive effect at 0.05 mg/kg, po.
Settings: not given
Type of data set: functional. In a few lines:
as §2
As for `CCC(C)(C)/N=C(\NC#N)Nc1cccnc1`, the Time was 4 h.

A further data set has as its system Rattus norvegicus. The experiment in a line: Hypotensive activity in spontaneously hypertensive Wistar-Okamoto rat assessed as time required for persistence of hypotensive effect at 0.1 mg/kg, po.
Settings: not given
Type of data set: functional. A digest of the protocol: as §2
With `CCC(C)(C)/N=C(\NC#N)Nc1cccnc1`, the Time came out at 4 h.

For a further data set, the system named is Rattus norvegicus. Nature of the data set: Hypotensive activity in spontaneously hypertensive Wistar-Okamoto rat assessed as time required for persistence of hypotensive effect at 1 mg/kg, po. It is filed as functional.
Settings: not given
A digest of the protocol: as §2
Take `NNc1nncc2ccccc12` [HYDRALAZINE]: the Time was determined as 4 h.

Another data set concerns Canis familiaris. The experiment in a line: Hypotensive activity in conscious renal hypertensive dog assessed as maximum change in mean blood pressure at 0.05 mg/kg, po measured for 8 hrs relative to control. Type of data set: functional, Canis lupus familiaris.
Settings: not given
A digest of the protocol: (§3)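 Renal hypertensive dogs, conscious, dosed orally in soft gelatin capsules, three dogs per dose. Mean blood pressure was taken indirectly with an Arteriosonde, standing animals in a semi-insonorized room, just before dosing and then hourly for 8 h. Maximum change was measured after a single administration and given as mean ± error.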
For the compound `CCC(C)(C)/N=C(\NC#N)Nc1cccnc1`, the Activity is -41 mmHg.

The test system of a further data set is Canis familiaris. The experiment in a line: Hypotensive activity in conscious renal hypertensive dog assessed as maximum change in mean blood pressure at 0.1 mg/kg, po measured for 8 hrs relative to control. Type of data set: functional, Canis lupus familiaris.
Settings: not given
In a few lines: as §3
`CCC(C)(C)/N=C(\NC#N)Nc1cccnc1`: the Activity was -69 mmHg.

Another data set concerns Canis familiaris. Nature of the data set: Hypotensive activity in conscious renal hypertensive dog assessed as maximum change in mean blood pressure at 0.5 mg/kg, po measured for 8 hrs relative to control.
Settings: not given
It is filed as functional, Canis lupus familiaris. In a few lines: as §3
Consider `NNc1nncc2ccccc12` [HYDRALAZINE], for which the Activity is -21 mmHg.

The test system of another data set is Canis familiaris. The experiment in a line: Hypotensive activity in conscious renal hypertensive dog assessed as maximum change in mean blood pressure at 1 mg/kg, po measured for 8 hrs relative to control.
Settings: not given
Type of data set: functional, Canis lupus familiaris. A digest of the protocol:
as §3
For the compound `NNc1nncc2ccccc12` [HYDRALAZINE], the Activity is recorded as -42 mmHg.

The next data set concerns Canis familiaris. Nature of the data set: Hypotensive activity in conscious renal hypertensive dog assessed as time required for persistence of hypotensive effect at 0.05 mg/kg, po measured for 8 hrs. It is filed as functional, Canis lupus familiaris.
Settings: not given
In a few lines: (§4)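 Conscious renal hypertensive dogs received single oral doses in soft gelatin capsules, three per dose. Indirect standing blood pressure was read before dosing and hourly to 8 h. Duration (h) was the time the pressure stayed 15 mmHg or more below the initial value, which was taken as persistence of the hypotensive effect.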
On to `CCC(C)(C)/N=C(\NC#N)Nc1cccnc1`, for which the Time is 4 h.

The next data set relates to Canis familiaris. Nature of the data set: Hypotensive activity in conscious renal hypertensive dog assessed as time required for persistence of hypotensive effect at 0.1 mg/kg, po measured for 8 hrs.
Settings: not given
It is filed as functional, Canis lupus familiaris. In a few lines: as §4
Consider `CCC(C)(C)/N=C(\NC#N)Nc1cccnc1`, for which the Time is >6 h.

Another data set relates to Canis familiaris. Nature of the data set: Hypotensive activity in conscious renal hypertensive dog assessed as time required for persistence of hypotensive effect at 0.5 mg/kg, po measured for 8 hrs.
Settings: not given
It is filed as functional, Canis lupus familiaris. A digest of the protocol: as §4
As for `NNc1nncc2ccccc12` [HYDRALAZINE], the Time came to 2 h.

In a further data set the test system is Canis familiaris. Nature of the data set: Hypotensive activity in conscious renal hypertensive dog assessed as time required for persistence of hypotensive effect at 1 mg/kg, po measured for 8 hrs. Type of data set: functional, Canis lupus familiaris.
Settings: not given
A digest of the protocol:
as §4
In the case of `NNc1nncc2ccccc12` [HYDRALAZINE], the Time turned out to be 6 h.

The test system of another data set is Rattus norvegicus. The experiment in a line: Hypotensive activity in po dosed spontaneously hypertensive Wistar-Okamoto rat relative to guancydine. Type of data set: functional.
Settings: not given
For `CCC(C)(C)/N=C(\NC#N)Nc1cccnc1`, the “fold change (FC)” value is 100.

A further data set is filed under the species Felis catus. The experiment in a line: Hypotensive activity in decerebrated cat. It is filed as functional, organism-based.
Settings: not given
For the compound `CCC(C)(C)/N=C(\NC#N)Nc1cccnc1`, the result was Active.
